Experimental data from ChEMBL document CHEMBL1130313, “1-[(omega-aminoalkyl)amino]-4-[N-(omega-aminoalkyl)carbamoyl]-9-oxo-9, 10-dihydroacridines as intercalating cytotoxic agents: synthesis, DNA binding, and biological evaluation” (J Med Chem, 1997).

Experiments:
SK-OV-3 = test: Cytotoxic potency required to inhibit SKOV-3 cell growth 50%; assay type: functional, cell-based; conditions: Homo sapiens
Procedure, shortened: (§1)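 Human ovarian carcinoma (A2780, CH1, SKOV-3) or melanoma G-361 cells were plated at 100-5000 cells and allowed to adhere overnight. Aqueous drug at pH 7.0, diluted from DMSO stock, was applied at various concentrations for 96 h continuous exposure at 37 °C. Growth was measured by sulforhodamine B protein staining. IC50 is 50% growth inhibition versus untreated controls.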

Calf thymus DNA [1] = test: Inhibitory concentration against ethidium:calf thymus DNA (1.26:1) binding at pH 5; assay type: nucleic-acid assay; conditions: Bos taurus
Procedure, shortened: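 Ethidium displacement at pH 5: 1.26 μM ethidium bromide with 1 μM CT-DNA in 9.3 mM NaCl, 2 mM NaOAc, 0.1 mM EDTA. Drug (stock ~5 mM in DMSO) is added serially at 20 °C. Fluorescence is read with excitation 546 nm and emission 595 nm. C50 is the concentration reducing bound-ethidium fluorescence by 50%; mean of three.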

L1210 = test: Cytotoxic potency required to inhibit L1210 cell growth by 50% after cell drug contact for 48 hrs; assay type: functional, cell-based; conditions: Mus musculus, L1210, 48 h
Procedure, shortened: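 Mouse L1210 leukemia cells at 5 × 10^4 cells/mL were exposed for 48 h at 37 °C to aqueous drug solutions (≤0.5% v/v DMSO). Surviving cells were counted by Coulter counter against drug-free controls to give IC50. Assays were done in duplicate.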

A2780 = test: Cytotoxic potency required to inhibit A2780 cell growth by 50% after cell drug contact for 96 hrs; assay type: functional, cell-based; conditions: Homo sapiens, A2780, 96 h; procedure, shortened: as §1
Calf thymus DNA [2] = test: Inhibitory concentration against ethidium:Calf thymus DNA(1.26:1) binding at pH 7; assay type: nucleic-acid assay; conditions: Bos taurus
Procedure, shortened: (§2)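 Ethidium displacement at pH 7: 1.26 μM ethidium bromide with 1 μM CT-DNA in 10 mM TES, 0.1 mM EDTA. Drug (stock ~5 mM in DMSO) is titrated in at 20 °C. Read-out is excitation 546 nm, emission 595 nm. C50 is the drug concentration cutting bound-ethidium fluorescence by 50%; mean of three determinations.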

Calf thymus DNA [3] = test: Inhibitory concentration against ethidium:Calf thymus DNA(0.1:1) binding at pH 5; assay type: nucleic-acid assay; conditions: Bos taurus
Procedure, shortened: (§3)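 Q (quenching) assay at pH 5: DNA at 20 μM DNAp (CT-DNA, [poly(dA-dT)]2 or [poly(dG-dC)]2) with 2 μM ethidium bromide. Buffer is 9.3 mM NaCl, 2 mM NaOAc, 0.1 mM EDTA, 0.01 M ionic strength. Drug (stock ~5 mM in DMSO) is added serially at 20 °C. Fluorescence is read with excitation 546 nm and emission 595 nm. Q is the concentration halving bound-ethidium fluorescence; mean of three.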

[4] = Partition coefficient (logP); assay type: physicochemical; conditions: octanol/water
G-361 = test: Cytotoxic potency required to inhibit G-361 cell growth by 50%; assay type: functional, cell-based; conditions: Homo sapiens; procedure, shortened: as §1
CH1 [5] = test: Cytotoxic potency required to inhibit CH1 cell growth by 50%; assay type: functional, cell-based; conditions: Homo sapiens; procedure, shortened: as §1
Nucleic Acid [6] = test: Concentration required to give 50% fluorescence quenching of bound ethidium for [ethidium]: [poly(dA-dT)]2 DNA in ratio of 0.1:1 at pH 5; assay type: nucleic-acid assay; procedure, shortened: as §3
HT-29 = test: Cytotoxic potency required to inhibit HT-29 cell growth by 50% after cell drug contact for 144 hrs; assay type: functional, cell-based; conditions: Homo sapiens, HT-29, 144 h
Nucleic Acid [7] = test: Concentration required to give 50% fluorescence quenching of bound ethidium for [ethidium]: [(poly dG-dC)]2 DNA in ratio of 0.1:1 at pH 5; assay type: nucleic-acid assay; procedure, shortened: as §3
Calf thymus DNA [8] = test: Inhibitory concentration against ethidium:Calf thymus DNA (1.26:1) binding at pH 7; assay type: nucleic-acid assay; conditions: Bos taurus; procedure, shortened: as §2
CH1 [9] = test: Cytotoxic potency against CH1 cell proliferation; assay type: functional, cell-based; conditions: Homo sapiens; procedure, shortened: as §1

| Compound | IC50 (SK-OV-3) | C50 (Calf thymus DNA [1]) | IC50 (L1210) | IC50 (A2780) | C50 (Calf thymus DNA [2]) | Q (Calf thymus DNA [3]) | logP [4] | IC50 (G-361) | IC50 (CH1 [5]) | Q (Nucleic Acid [6]) | IC50 (HT-29) | Q (Nucleic Acid [7]) | C50 (Calf thymus DNA [8]) | IC50 (CH1 [9]) |
| --- | --- | --- | --- | --- | --- | --- | --- | --- | --- | --- | --- | --- | --- | --- |
| O=C(NCCNCCO)c1ccc(NCCNCCO)c2c(O)c3ccccc3nc12 | 21500 nM | 1.7 µM | 4000 nM | 4800 nM | 0.36 µM | 3.2 µM | 3.15 | 15500 nM | 165 nM | 2.6 µM | > 23000 nM | 4.1 µM | – | – |
| CN(C)CCNC(=O)c1ccc(NCCNCCO)c2c(O)c3ccccc3nc12 | 170 nM | 2 µM | 35 nM | 17 nM | – | 4.2 µM | 4.09 | 280 nM | 16 nM | 3.8 µM | 140 nM | 4.7 µM | 0.35 µM | – |
| CN(C)CCNC(=O)c1ccc(NCCN(C)C)c2c(O)c3cc([N+](=O)[O-])ccc3nc12 | 210 nM | 0.61 µM | 460 nM | 42 nM | – | 2.1 µM | 5.68 | 1800 nM | 175 nM | 1.8 µM | 190 nM | 2.4 µM | 0.17 µM | – |
| O=C(NCCN1CCOCC1)c1ccc(NCCN2CCOCC2)c2c(O)c3ccccc3nc12 | 7400 nM | 16 µM | 440 nM | 1500 nM | – | 4.8 µM | 4.42 | 7200 nM | 1250 nM | 3.7 µM | 4500 nM | 6 µM | 3.7 µM | – |
| CN(C)CCNC(=O)c1ccc(NCCN(C)C)c2c(=O)c3ccccc3[nH]c12 | 400 nM | 1.1 µM | 44 nM | 15 nM | – | 3.3 µM | 5.12 | 15 nM | – | 3.1 µM | 94 nM | 3.5 µM | 0.34 µM | 20 nM |
| COc1ccc2nc3c(C(=O)NCCN(C)C)ccc(NCCN(C)C)c3c(O)c2c1 | 420 nM | 3.1 µM | 410 nM | 57 nM | – | 5.8 µM | 5.32 | 1250 nM | 490 nM | 5.3 µM | 500 nM | 6.5 µM | 0.69 µM | – |
| CN(C)CCNC(=O)c1ccc(N(C)CCN(C)C)c2c(O)c3ccccc3nc12 | 1000 nM | 4.8 µM | 1650 nM | 410 nM | – | 14 µM | 4.21 | 1500 nM | 3400 nM | 13 µM | 3000 nM | 15 µM | 0.94 µM | – |
| COc1cc(NS(C)(=O)=O)ccc1Nc1c2ccccc2nc2ccccc12 | – | 8.9 µM | – | – | – | 3.8 µM | – | – | – | 25 µM | – | 4.5 µM | – | – |
| Cn1cc(NC(=O)c2cc(NC(=O)c3cc(NC=O)cn3C)cn2C)cc1C(=O)NCCC(=N)N | – | 5 µM | – | – | – | 39.5 µM | – | – | – | 1.6 µM | – | 130 µM | 1.3 µM | – |
| N=C(N)c1ccc(/N=N/Nc2ccc(C(=N)N)cc2)cc1 | – | 4.4 µM | – | – | – | 9 µM | – | – | – | 5 µM | – | 19 µM | 1.5 µM | – |
| CCN(CC)CCNC(=O)c1ccc(NCCN(CC)CC)c2c(O)c3ccccc3nc12 | 2400 nM | 20 µM | 3300 nM | 760 nM | – | 27 µM | 7.25 | 6200 nM | 1250 nM | 19 µM | 5700 nM | 36 µM | 2.3 µM | – |
| c1ccc2nc3ccccc3cc2c1 [ACRIDINE] | – | 142 µM | – | > 100000 nM | – | 24 µM | – | – | – | 26 µM | – | 22 µM | 320 µM | – |
| Nc1ccc2cc3ccc(N)cc3nc2c1 | – | – | – | – | – | 20 µM | – | – | – | 24 µM | – | 14 µM | – | – |
| CN(C)CCCNC(=O)c1ccc(NCCCN(C)C)c2c(O)c3ccccc3nc12 | 400 nM | 3.2 µM | 520 nM | 110 nM | – | 4.8 µM | 5.76 | 3600 nM | 335 nM | 3.2 µM | 580 nM | 6.6 µM | 0.38 µM | – |
| O=C1c2c(O)ccc(O)c2C(=O)c2c(NCCNCCO)ccc(NCCNCCO)c21 [MITOXANTRONE] | – | 0.021 µM | 0.4 nM | 0.55 nM | – | 0.34 µM | – | 0.65 nM | 2.65 nM | 0.32 µM | 10 nM | 0.37 µM | 0.037 µM | – |
| O=C(NCCN1CCCCC1)c1ccc(NCCN2CCCCC2)c2c(O)c3ccccc3nc12 | 620 nM | 0.83 µM | 1200 nM | 24 nM | – | 4.4 µM | 7.73 | 670 nM | 1200 nM | 3.4 µM | 450 nM | 5.6 µM | 0.28 µM | – |
| CN(C)CCNC(=O)c1ccc(NCCN(C)C)c2c(O)c3cc(O)ccc3nc12 | 170 nM | 2.2 µM | 140 nM | 51 nM | – | 4.8 µM | 4.77 | 300 nM | 640 nM | 4.4 µM | 2000 nM | 5.4 µM | 0.37 µM | – |
| Nc1ccc2c(O)c3ccc(N)cc3nc2c1 | > 100000 nM | 660 µM | 35000 nM | 37000 nM | – | 340 µM | – | – | > 100000 nM | > 400 µM | – | 280 µM | 630 µM | – |
| O=c1c2ccccc2[nH]c2ccccc12 [ACRIDONE] | > 100000 nM | – | > 100000 nM | > 100000 nM | – | > 400 µM | – | > 100000 nM | 77000 nM | > 500 µM | – | 340 µM | – | – |
